# Measurements taken from ChEMBL document CHEMBL2046352, “Discovery of novel 5-(ethyl or hydroxymethyl) analogs of 2'-'up' fluoro (or hydroxyl) pyrimidine nucleosides as a new class of Mycobacterium tuberculosis, Mycobacterium bovis and Mycobacterium avium inhibitors” (Bioorg Med Chem, 2012).
# The source made the active and inactive calls. The rule behind the calls is not given here.
# Assays:
# Mycobacterium avium [1] = assay: Antimycobacterial activity against Mycobacterium avium ATCC 25291 assessed as inhibition of microbial growth at 2 ug/ml incubated for 6 days by MABA method; format: functional, Mycobacterium avium subsp. avium ATCC 25291; conditions: ATCC 25291, 144 h, read-out: GI
# [2] = test system: Mycobacterium tuberculosis; assay: Antimycobacterial activity against Mycobacterium tuberculosis H37Ra assessed as inhibition of microbial growth at 0.5 ug/ml incubated for 6 days by MABA method; format: functional; conditions: 144 h, read-out: GI
# In short: (§1)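 Microplate alamar blue assay in 7H9GC medium. Compounds dissolved in DMSO at 10 mg/mL (stock), diluted to 100, 50, 25, 10, 5, 1 and 0.5 ug/mL, each in triplicate. Frozen inoculum added at final 2.5 x 10^5 CFU/mL. Bacteria-alone and medium-alone control wells. Read by colour change and fluorescence. % inhibition = (test − M bkg)/(B − M bkg) x 100, mean of two experiments. MIC50 = lowest concentration giving ≥50% inhibition.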
# [3] = test system: Mycobacterium tuberculosis; assay: Antimycobacterial activity against Mycobacterium tuberculosis H37Rv assessed as inhibition of microbial growth at 2 ug/ml by radiometric-BACTEC assay; format: functional, organism-based
# [4] = test system: Mycobacterium tuberculosis; assay: Antimycobacterial activity against Mycobacterium tuberculosis H37Ra assessed as inhibition of microbial growth at 0.5 to 100 ug/ml incubated for 6 days by MABA method; format: functional; in short: as §1
# Mycobacterium avium [5] = assay: Antimycobacterial activity against Mycobacterium avium ATCC 25291 assessed as inhibition of microbial growth at 0.5 to 100 ug/ml incubated for 6 days by MABA method; format: functional, Mycobacterium avium subsp. avium ATCC 25291; in short: as §1
# [6] = Toxicity against human HuH7 cells after 2 days by XTT assay; format: cell-based, Huh-7
# In short: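 Huh-7 hepatoma cells seeded at 2 x 10^4/well, allowed to attach 6–8 h, then exposed to 200, 100, 50, 10 and 1 ug/mL with a DMSO control for two days at 37 °C. Viability by XTT, 4 h at 37 °C, absorbance 450–500 nm.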
# [7] = Toxicity against human HuH7 cells after 2 days by [3H]thymidine incorporation assay; format: cell-based, Huh-7
# In short: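 Huh-7 cells plated at 1 x 10^4/well and exposed in triplicate to 200, 100, 50, 10 and 1 ug/mL with a DMSO control for two days at 37 °C. Pulsed with 0.5 uCi/well [3H]-thymidine for 12–18 h, harvested onto filters, incorporation counted by liquid scintillation.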
# [8] = test system: Mycobacterium tuberculosis; assay: Antimycobacterial activity against Mycobacterium tuberculosis H37Rv assessed as inhibition of microbial growth at 1 ug/ml by radiometric-BACTEC assay; format: functional; conditions: read-out: GI
# [9] = test system: Mycobacterium tuberculosis; assay: Antimycobacterial activity against Mycobacterium tuberculosis H37Ra assessed as inhibition of microbial growth at 0.1 ug/ml incubated for 6 days by MABA method; format: functional; conditions: 144 h, read-out: GI
# [10] = test system: Mycobacterium tuberculosis; assay: Antimycobacterial activity against Mycobacterium tuberculosis H37Ra assessed as inhibition of microbial growth at 100 ug/ml incubated for 6 days by MABA method; format: functional; conditions: 144 h, read-out: GI; in short: as §1
# [11] = test system: Mycobacterium tuberculosis; assay: Antimycobacterial activity against Mycobacterium tuberculosis H37Ra assessed as inhibition of microbial growth at 50 ug/ml incubated for 6 days by MABA method; format: functional; conditions: 144 h, read-out: GI; in short: as §1
# [12] = test system: Mycobacterium tuberculosis; assay: Antimycobacterial activity against Mycobacterium tuberculosis H37Ra assessed as inhibition of microbial growth at 10 ug/ml incubated for 6 days by MABA method; format: functional; conditions: 144 h, read-out: GI; in short: as §1
# [13] = test system: Mycobacterium tuberculosis; assay: Antimycobacterial activity against Mycobacterium tuberculosis H37Ra assessed as inhibition of microbial growth at 5 ug/ml incubated for 6 days by MABA method; format: functional; conditions: 144 h, read-out: GI; in short: as §1
# [14] = test system: Mycobacterium tuberculosis; assay: Antimycobacterial activity against Mycobacterium tuberculosis H37Ra assessed as inhibition of microbial growth incubated for 6 days by MABA method; format: functional; conditions: 144 h; in short: as §1
# Mycobacterium avium [15] = assay: Antimycobacterial activity against Mycobacterium avium ATCC 25291 assessed as inhibition of microbial growth at 100 ug/ml incubated for 6 days by MABA method; format: functional, Mycobacterium avium subsp. avium ATCC 25291; conditions: ATCC 25291, 144 h, read-out: GI; in short: as §1
# Mycobacterium avium [16] = assay: Antimycobacterial activity against Mycobacterium avium ATCC 25291 assessed as inhibition of microbial growth at 50 ug/ml incubated for 6 days by MABA method; format: functional, Mycobacterium avium subsp. avium ATCC 25291; conditions: ATCC 25291, 144 h, read-out: GI; in short: as §1
# Mycobacterium avium [17] = assay: Antimycobacterial activity against Mycobacterium avium ATCC 25291 assessed as inhibition of microbial growth at 10 ug/ml incubated for 6 days by MABA method; format: functional, Mycobacterium avium subsp. avium ATCC 25291; conditions: ATCC 25291, 144 h, read-out: GI; in short: as §1
# Mycobacterium avium [18] = assay: Antimycobacterial activity against Mycobacterium avium ATCC 25291 assessed as inhibition of microbial growth incubated for 6 days by MABA method; format: functional, Mycobacterium avium subsp. avium ATCC 25291; conditions: ATCC 25291, 144 h; in short: as §1
# [19] = test system: Mycobacterium tuberculosis; assay: Antimycobacterial activity against Mycobacterium tuberculosis H37Rv assessed as inhibition of microbial growth by radiometric-BACTEC assay; format: functional
# [20] = test system: Mycobacterium tuberculosis; assay: Potency index, ratio of MIC50 for cycloserine to MIC50 for compound against Mycobacterium tuberculosis H37Ra incubated for 6 days by MABA method; format: functional
# [21] = test system: Mycobacterium tuberculosis; assay: Antimycobacterial activity against Mycobacterium tuberculosis H37Ra assessed as inhibition of microbial growth at 15 to 20 ug/ml incubated for 6 days by MABA method; format: functional
Compound,growth inhibition (GI) (Mycobacterium avium [5]) [%],CC50 at 48 h [6] [µg/mL],CC50 at 48 h [7] [µg/mL],inhibition of growth at 100 µg/mL [10] [%],inhibition of growth at 50 µg/mL [11] [%],MIC50 [14] [µg/mL],inhibition of growth at 100 µg/mL (Mycobacterium avium [15]) [%],other results
CC[C@H]1OC(=O)[C@H](C)[C@@H](O[C@H]2C[C@@](C)(OC)[C@@H](O)[C@H](C)O2)[C@H](C)[C@@H](O[C@@H]2O[C@H](C)C[C@H](N(C)C)[C@H]2O)[C@](C)(OC)C[C@@H](C)C(=O)[C@H](C)[C@@H](O)[C@]1(C)O [CLARITHROMYCIN],,,,,,,,inhibition of growth at 2 µg/mL (Mycobacterium avium [1]): 100%
CO[C@H]1/C=C/O[C@@]2(C)Oc3c(C)c(O)c4c(O)c(c(/C=N/N5CCN(C)CC5)c(O)c4c3C2=O)NC(=O)/C(C)=C\C=C\[C@H](C)[C@H](O)[C@@H](C)[C@@H](O)[C@@H](C)[C@H](OC(C)=O)[C@@H]1C [RIFAMPIN],,,,,,,,inhibition of growth at 0.5 µg/mL [2]: 100%; inhibition of growth at 2 µg/mL (Mycobacterium avium [1]): 90%; growth inhibition (GI) [3]: inactive
CCc1cn([C@@H]2O[C@H](CO)[C@@H](N=[N+]=[N-])[C@@H]2F)c(=O)[nH]c1=O,0,> 100,> 100,,,,,growth inhibition (GI) [4]: 0%
"CCc1cn([C@H]2O[C@@H](CO)[C@H](O)[C@H]2F)c(=O)[nH]c1=O (single isomer, unassigned)",0,> 100,> 100,,,,,growth inhibition (GI) [4]: 0%
NNC(=O)c1ccncc1 [ISONIAZID],,,,,,,,inhibition of growth at 1 µg/mL [8]: 100%; inhibition of growth at 0.1 µg/mL [9]: 10%
CCc1cn([C@@H]2O[C@H](CO)[C@@H](Br)[C@@H]2F)c(=O)[nH]c1=O,0,> 100,> 100,78,65,5,,inhibition of growth at 10 µg/mL [12]: 56%; inhibition of growth at 5 µg/mL [13]: 50%
CCc1cn([C@@H]2O[C@H](CO)[C@@H](O)[C@@H]2F)c(=O)[nH]c1=S,,> 100,> 100,60,50,50,35,inhibition of growth at 50 µg/mL (Mycobacterium avium [16]): 25%
CCc1cn2c(nc1=O)O[C@@H]1[C@H](F)[C@H]2O[C@@H]1CO,,> 100,> 100,25,25,,50,inhibition of growth at 50 µg/mL (Mycobacterium avium [16]): 25%
O=c1[nH]c(=S)c(CO)cn1[C@@H]1O[C@H](CO)[C@@H](O)[C@@H]1O,,> 100,> 100,100,100,0.5,73,inhibition of growth at 10 µg/mL [12]: 90%; inhibition of growth at 5 µg/mL [13]: 70%; inhibition of growth at 0.5 µg/mL [2]: 50%; inhibition of growth at 50 µg/mL (Mycobacterium avium [16]): 58%; inhibition of growth at 10 µg/mL (Mycobacterium avium [17]): 50%; MIC50 (Mycobacterium avium [18]): 10 µg/mL; MIC50 [19]: 1 µg/mL; Ratio [20]: 10
CCc1cn([C@@H]2O[C@H](COC(C)=O)[C@@H](OC(C)=O)[C@@H]2F)c(=O)[nH]c1=O,,> 100,> 100,68,55,,35,
O=c1[nH]c(=O)n([C@@H]2O[C@H](CO)[C@@H](O)[C@@H]2O)cc1CO,0,> 100,> 100,,,,,growth inhibition (GI) [4]: 0%
N[C@@H]1CONC1=O [CYCLOSERINE],,,,100,100,5,,inhibition of growth at 10 µg/mL [12]: 60%; inhibition of growth at 5 µg/mL [13]: 50%; growth inhibition (GI) [21]: 80%
CCc1cn([C@@H]2O[C@H](CO)[C@@H](O)[C@@H]2F)c(=O)nc1N,0,> 100,> 100,50,,100,,
CCc1cn([C@@H]2O[C@H](CO)C[C@@H]2F)c(=O)[nH]c1=O,,> 100,> 100,25,,,25,
COCc1cn([C@@H]2O[C@H](CO)[C@@H](O)[C@@H]2O)c(=O)nc1N,,> 100,> 100,80,60,,20,inhibition of growth at 10 µg/mL [12]: 50%
